Laboratory results taken from PubChem BioAssay AID602226 (The Scripps Research Institute Molecular Screening Center, 2012).
pIC50: −log10 of the molar value. Calls of active or inactive are those of the source.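 How the source made its calls: active means average inhibition of labeled dioxin binding to the receptor of at least 10% at 10 µM; inactive means the rest.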

Tested on: Aryl hydrocarbon receptor (Cavia porcellus)
Experiment: competitors of radiolabeled TCDD at AHR – cell lysate, guinea pig liver cytosol, radiometric, counter-screen for AHR activator project, late-stage follow-up (AID 602226)
Conditions: [3H]TCDD HAP binding; for inhibition: at 10 µM, stronger effect = higher value
Method in brief: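 assay system = guinea pig hepatic cytosol, AHR source | input = 2 mg/mL cytosolic protein | times = 1 h binding incubation, room temperature | technique = Hydroxyapatite capture, Tween-buffer washes, then scintillation counting | read-out = percent inhibition of specific [3H]TCDD binding, TCDF-defined nonspecific subtracted | repeats = three replicates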

[1] = measured here: IC50 range lower bound
[2] = measured here: IC50 range upper bound

| SMILES | inhibition | pIC50 [1] | pIC50 [2] |
| --- | --- | --- | --- |
| COc1ccc(NC(=O)c2cccc3c(Br)cccc23)cc1 | 65% | 7.00 | 6.00 |
| CCOC(=O)Cc1cc(-c2ccc(O)cc2)nc2ccc3ccccc3c12 | 39% | 6.00 | – |
| Cc1ccc(-c2cc(-c3cccs3)[nH]n2)c(O)c1 | 99% | – | 7.00 |
| Cc1nc(N)nc(Nc2ccc(Cl)cc2)c1Br | 79% | 7.00 | 6.00 |
| COc1ccccc1NC(=O)c1ccc(C(=O)Nc2ccccc2OC)nc1 | 32% | – | – |
| Cc1csc(SCC(=O)Nc2ccc(Cl)cn2)n1 | 9.5% (inactive) | – | – |
